Results taken from ChEMBL document CHEMBL4257488, “Synthesis and evaluation of nuciferine and roemerine enantiomers as 5-HT2 and α1 receptor antagonists” (Medchemcomm, 2018).

Legend:
[1] = target: T1, Alpha-1B adrenergic receptor (Homo sapiens) (UniProt P35368); test: Antagonist activity at human adrenergic alpha1B receptor expressed in HEK293 cells assessed as inhibition of noradrenaline-induced receptor activation preincubated for 15 mins followed by noradrenaline addition and measured after 1 hr by TGFalpha shedding assay
T1 sequence (whole entry): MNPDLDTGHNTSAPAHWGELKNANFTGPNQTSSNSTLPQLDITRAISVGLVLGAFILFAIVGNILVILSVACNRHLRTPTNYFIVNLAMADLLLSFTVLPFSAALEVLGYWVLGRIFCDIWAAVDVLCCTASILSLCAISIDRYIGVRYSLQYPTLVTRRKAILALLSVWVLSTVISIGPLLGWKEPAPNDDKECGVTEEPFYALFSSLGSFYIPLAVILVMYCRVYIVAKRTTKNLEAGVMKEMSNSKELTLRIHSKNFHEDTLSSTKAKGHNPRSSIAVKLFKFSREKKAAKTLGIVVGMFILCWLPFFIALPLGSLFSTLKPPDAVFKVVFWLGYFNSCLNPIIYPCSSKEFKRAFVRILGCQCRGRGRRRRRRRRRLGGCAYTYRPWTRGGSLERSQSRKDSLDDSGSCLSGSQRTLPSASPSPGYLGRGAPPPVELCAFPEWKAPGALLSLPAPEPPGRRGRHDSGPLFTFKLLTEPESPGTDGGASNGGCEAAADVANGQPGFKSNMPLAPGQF

Homo sapiens [2] = species on record: Homo sapiens; test: Selectivity ratio of Kb for human 5-HT2B receptor to Kb for human 5-HT2A receptor
How it was run: (§1)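 Ratio of the Kb at receptor Y to the Kb at receptor X. Each Kb came from TGFα-shedding antagonist curves in transfected HEK293 cells, converted from IC50 with the modified Gaddum equation IC50/([A]/EC50 − 1).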

[3] = target: T2, Alpha-1A adrenergic receptor (Homo sapiens) (UniProt P35348); test: Antagonist activity at human adrenergic alpha1A receptor expressed in HEK293 cells assessed as inhibition of noradrenaline-induced receptor activation preincubated for 15 mins followed by noradrenaline addition and measured after 1 hr by TGFalpha shedding assay
T2 sequence (whole entry): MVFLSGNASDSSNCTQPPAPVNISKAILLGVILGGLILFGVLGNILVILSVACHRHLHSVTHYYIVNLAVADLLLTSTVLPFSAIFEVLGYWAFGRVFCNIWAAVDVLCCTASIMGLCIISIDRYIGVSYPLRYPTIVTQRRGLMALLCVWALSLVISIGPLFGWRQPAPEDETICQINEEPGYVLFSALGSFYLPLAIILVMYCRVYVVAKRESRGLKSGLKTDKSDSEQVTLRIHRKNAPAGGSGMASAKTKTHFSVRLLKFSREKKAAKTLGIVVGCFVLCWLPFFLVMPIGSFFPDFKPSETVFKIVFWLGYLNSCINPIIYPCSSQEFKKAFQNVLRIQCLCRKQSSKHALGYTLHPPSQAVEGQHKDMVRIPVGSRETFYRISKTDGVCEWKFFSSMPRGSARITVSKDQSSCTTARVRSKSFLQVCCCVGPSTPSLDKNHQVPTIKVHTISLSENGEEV

Homo sapiens [4] = species on record: Homo sapiens; test: Selectivity ratio of Kb for human 5-HT2B receptor to Kb for human 5-HT2C receptor
How it was run: as §1

[5] = target: T3, 5-hydroxytryptamine receptor 2C (Homo sapiens) (UniProt P28335); test: Antagonist activity at human 5-HT2C receptor expressed in HEK293 cells assessed as inhibition of serotonin-induced receptor activation preincubated for 15 mins followed by serotonin addition and measured after 1 hr by TGFalpha shedding assay; type: functional, cell-based
T3 sequence (whole entry): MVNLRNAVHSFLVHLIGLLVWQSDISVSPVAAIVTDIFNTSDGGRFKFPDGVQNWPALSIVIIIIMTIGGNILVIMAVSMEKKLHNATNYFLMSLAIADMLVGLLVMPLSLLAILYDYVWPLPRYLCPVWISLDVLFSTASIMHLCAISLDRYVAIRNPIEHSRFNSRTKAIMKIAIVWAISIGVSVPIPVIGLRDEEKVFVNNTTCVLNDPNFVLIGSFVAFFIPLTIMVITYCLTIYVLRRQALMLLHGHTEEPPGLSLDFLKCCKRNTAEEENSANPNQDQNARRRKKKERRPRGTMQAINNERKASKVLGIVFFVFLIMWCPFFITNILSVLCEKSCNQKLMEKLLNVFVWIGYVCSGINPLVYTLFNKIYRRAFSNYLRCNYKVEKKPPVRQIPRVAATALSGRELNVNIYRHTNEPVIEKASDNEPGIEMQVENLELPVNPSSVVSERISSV
How it was run: (§2)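 HEK293 cells were co-transfected with the receptor construct and alkaline phosphatase-tagged TGFα, then seeded in HBSS. Cells were pretreated 15 min with compound (0.1 nM–30 µM final), then given serotonin at final 1 µM (5-HT2A) or 0.1 µM (5-HT2B, 5-HT2C) for 1 h at 37 °C. Readout was supernatant/total AP activity (p-nitrophenol, 405 nm), normalised to maximal agonist response, in triplicate. Kb came from IC50 via the modified Gaddum equation.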

Homo sapiens [6] = species on record: Homo sapiens; test: Selectivity ratio of Kb for human adrenergic alpha1D receptor to Kb for human adrenergic alpha1A receptor
How it was run: as §1

[7] = target: T4, Alpha-1D adrenergic receptor (Homo sapiens) (UniProt P25100); test: Antagonist activity at human adrenergic alpha1D receptor expressed in HEK293 cells assessed as inhibition of noradrenaline-induced receptor activation preincubated for 15 mins followed by noradrenaline addition and measured after 1 hr by TGFalpha shedding assay
T4 sequence (whole entry): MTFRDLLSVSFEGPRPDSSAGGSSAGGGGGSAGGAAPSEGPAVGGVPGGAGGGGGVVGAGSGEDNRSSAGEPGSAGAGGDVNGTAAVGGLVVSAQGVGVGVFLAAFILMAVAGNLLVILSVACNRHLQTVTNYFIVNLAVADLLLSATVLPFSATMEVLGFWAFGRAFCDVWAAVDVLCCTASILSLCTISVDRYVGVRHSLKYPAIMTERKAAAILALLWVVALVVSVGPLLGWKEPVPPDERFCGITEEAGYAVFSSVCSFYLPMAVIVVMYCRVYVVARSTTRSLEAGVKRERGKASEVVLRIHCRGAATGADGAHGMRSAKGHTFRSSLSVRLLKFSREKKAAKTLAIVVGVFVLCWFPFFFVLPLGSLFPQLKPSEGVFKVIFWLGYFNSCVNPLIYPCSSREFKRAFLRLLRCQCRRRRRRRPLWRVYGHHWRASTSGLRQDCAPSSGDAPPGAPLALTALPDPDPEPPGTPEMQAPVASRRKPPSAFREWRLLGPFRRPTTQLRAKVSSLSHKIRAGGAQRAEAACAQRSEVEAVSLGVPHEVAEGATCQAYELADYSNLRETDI

Homo sapiens [8] = species on record: Homo sapiens; test: Selectivity ratio of Kb for human adrenergic alpha1D receptor to Kb for human adrenergic alpha1B receptor
How it was run: as §1

Homo sapiens [9] = species on record: Homo sapiens; test: Selectivity ratio of Kb for human adrenergic alpha1B receptor to Kb for human adrenergic alpha1A receptor
How it was run: as §1

[10] = target: 5-hydroxytryptamine receptor 2A (Homo sapiens) (UniProt P28223); test: Antagonist activity at human 5-HT2A receptor expressed in HEK293 cells assessed as inhibition of serotonin-induced receptor activation preincubated for 15 mins followed by serotonin addition and measured after 1 hr by TGFalpha shedding assay; type: functional, cell-based
Sequence of 5-hydroxytryptamine receptor 2A (Homo sapiens) (P28223 whole entry): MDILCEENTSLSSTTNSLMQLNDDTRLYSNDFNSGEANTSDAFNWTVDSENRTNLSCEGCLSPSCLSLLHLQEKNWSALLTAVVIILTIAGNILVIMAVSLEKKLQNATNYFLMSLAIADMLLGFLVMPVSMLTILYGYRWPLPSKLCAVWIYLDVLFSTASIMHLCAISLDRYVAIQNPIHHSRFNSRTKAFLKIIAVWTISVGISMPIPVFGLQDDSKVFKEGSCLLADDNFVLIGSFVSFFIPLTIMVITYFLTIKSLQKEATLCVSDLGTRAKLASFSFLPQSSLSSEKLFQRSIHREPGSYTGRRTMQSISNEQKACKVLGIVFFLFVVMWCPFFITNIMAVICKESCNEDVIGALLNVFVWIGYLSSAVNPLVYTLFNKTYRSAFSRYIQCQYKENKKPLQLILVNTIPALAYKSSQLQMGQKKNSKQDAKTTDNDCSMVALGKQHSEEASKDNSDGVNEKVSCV
How it was run: as §2, with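 “°C.” for “°C. Readout was supernatant/total AP activity (p-nitrophenol, 405 nm), normalised to maximal agonist response, in triplicate.”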

[11] = target: 5-hydroxytryptamine receptor 2B (Homo sapiens) (UniProt P41595); test: Antagonist activity at human 5-HT2B receptor expressed in HEK293 cells assessed as inhibition of serotonin-induced receptor activation preincubated for 15 mins followed by serotonin addition and measured after 1 hr by TGFalpha shedding assay; type: functional, cell-based
Sequence of 5-hydroxytryptamine receptor 2B (Homo sapiens) (P41595 whole entry): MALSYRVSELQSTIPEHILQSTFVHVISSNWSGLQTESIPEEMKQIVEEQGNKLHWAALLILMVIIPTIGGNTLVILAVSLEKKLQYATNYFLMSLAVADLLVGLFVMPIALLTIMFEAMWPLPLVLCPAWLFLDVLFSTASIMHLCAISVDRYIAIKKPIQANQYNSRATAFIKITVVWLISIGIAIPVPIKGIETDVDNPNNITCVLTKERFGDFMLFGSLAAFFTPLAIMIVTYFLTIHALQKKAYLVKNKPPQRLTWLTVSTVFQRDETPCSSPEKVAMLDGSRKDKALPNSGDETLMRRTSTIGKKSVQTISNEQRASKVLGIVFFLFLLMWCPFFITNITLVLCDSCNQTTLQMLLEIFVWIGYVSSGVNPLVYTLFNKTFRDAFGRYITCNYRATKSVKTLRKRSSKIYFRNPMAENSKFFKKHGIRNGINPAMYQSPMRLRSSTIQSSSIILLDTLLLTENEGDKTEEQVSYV
How it was run: as §2, with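 “°C.” for “°C. Readout was supernatant/total AP activity (p-nitrophenol, 405 nm), normalised to maximal agonist response, in triplicate.”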

[12] = target: Serotonin 2 receptors; 5-HT2a & 5-HT2c (Homo sapiens) (UniProt P28223+P28335); test: Selectivity ratio of Kb for human 5-HT2C receptor to Kb for human 5-HT2A receptor
Sequence of Serotonin 2 receptors; 5-HT2a & 5-HT2c (Homo sapiens) (P28223 whole entry, looked up, one chain of several): as the sequence (P28223 whole entry) above
How it was run: as §1

Homo sapiens [13] = species on record: Homo sapiens; test: Selectivity ratio of Kb for human adrenergic alpha1A receptor to Kb for human 5-HT2A receptor
How it was run: as §1

Homo sapiens [14] = species on record: Homo sapiens; test: Selectivity ratio of Kb for human adrenergic alpha1B receptor to Kb for human 5-HT2A receptor
How it was run: as §1

Homo sapiens [15] = species on record: Homo sapiens; test: Selectivity ratio of Kb for human adrenergic alpha1B receptor to Kb for human 5-HT2C receptor
How it was run: as §1

Homo sapiens [16] = species on record: Homo sapiens; test: Selectivity ratio of Kb for human adrenergic alpha1D receptor to Kb for human 5-HT2A receptor
How it was run: as §1

Homo sapiens [17] = species on record: Homo sapiens; test: Selectivity ratio of Kb for human adrenergic alpha1A receptor to Kb for human 5-HT2C receptor
How it was run: as §1

Homo sapiens [18] = species on record: Homo sapiens; test: Selectivity ratio of Kb for human adrenergic alpha1D receptor to Kb for human 5-HT2C receptor
How it was run: as §1

[19] = target: T5, Alpha-1D adrenergic receptor (Homo sapiens, UniProt P25100); test: Displacement of [125I]-HEAT from human adrenergic alpha1D receptor expressed in rat-1 cells; type: cell-based
T5 sequence (P25100 whole entry): T4 sequence (whole entry)

[20] = target: T6, Alpha-1B adrenergic receptor (Homo sapiens, UniProt P35368); test: Displacement of [125I]-HEAT from human adrenergic alpha1B receptor expressed in rat-1 cells; type: cell-based
T6 sequence (P35368 whole entry): T1 sequence (whole entry)

[21] = target: T7, Alpha-1A adrenergic receptor (Homo sapiens, UniProt P35348); test: Displacement of [125I]-HEAT from human adrenergic alpha1A receptor expressed in rat-1 cells; type: cell-based
T7 sequence (P35348 whole entry): T2 sequence (whole entry)

| Structure (SMILES) | Kb [1] | pKb [1] | Selectivity ratio (Homo sapiens [2]) | Kb [3] | pKb [3] | Selectivity ratio (Homo sapiens [4]) | Kb [5] | pKb [5] | Selectivity ratio (Homo sapiens [6]) | Kb [7] | pKb [7] | Selectivity ratio (Homo sapiens [8]) | Selectivity ratio (Homo sapiens [9]) | Kb [10] | pKb [10] | Kb [11] | pKb [11] | Selectivity ratio [12] | Selectivity ratio (Homo sapiens [13]) | other results |
| --- | --- | --- | --- | --- | --- | --- | --- | --- | --- | --- | --- | --- | --- | --- | --- | --- | --- | --- | --- | --- |
| CN1CCc2cc3c(c4c2[C@@H]1Cc1ccccc1-4)OCO3 | 154 nM | 6.81 | 2 | 86 nM | 6.62 to 7.07 | 1 | 76.9 nM | 7.12 | 1 | 92.2 nM | 7.04 | 0.6 | 2 | 42.9 nM | 7.06 to 7.37 | 92.7 nM | 7.03 | 2 | 3 |  |
| CN1CCc2cc3c(c4c2[C@H]1Cc1ccccc1-4)OCO3 | 266 nM | 6.57 | 8 | 338 nM | 6.38 to 6.47 | 6 | 15.1 nM | 7.82 | 0.1 | 46 nM | 7.34 | 0.2 | 0.8 | 10.8 nM | 7.88 to 7.97 | 84 nM | 7.08 | 1 | 32 | Selectivity ratio (Homo sapiens [14]): 18 to 32; Selectivity ratio (Homo sapiens [15]): 18 to 32; Selectivity ratio (Homo sapiens [16]): 3 to 4; Selectivity ratio (Homo sapiens [17]): 18 to 32; Selectivity ratio (Homo sapiens [18]): 3 to 4; Ki [19]: 631 nM; Ki [20]: 3160 nM; Ki [21]: 251 nM |
| COc1cc2c3c(c1OC)-c1ccccc1C[C@H]3N(C)CC2 | 60.6 nM | 7.22 | 0.5 | 37.8 nM | 7.31 to 7.42 | 1 | 36.4 nM | 7.44 | 4 | 165 nM | 6.78 | 3 | 2 | 65.3 nM | 7.18 to 7.26 | 31 nM | 7.51 | 0.6 | 1 |  |
| COc1cc2c3c(c1OC)-c1ccccc1C[C@@H]3N(C)CC2 | 316 nM | 6.5 | 0.5 | 67.1 nM | 6.91 to 7.17 | 1 | 30.9 nM | 7.51 | 2 | 116 nM | 6.94 | 0.4 | 5 | 84.3 nM | 6.85 to 7.07 | 41.7 nM | 7.38 | 0.4 | 1 |  |
